Experimental data as given in ChEMBL document CHEMBL1154511, “Synthesis and biological evaluation of amide derivatives of diflunisal as potential anti-inflammatory agents” (2009).

Assays:
Type in all cases: functional
[1] = system: Mus musculus; test: Antiinflammatory activity in mouse assessed as inhibition of xylene-induced ear edema at 40 mg/kg, po
How it was run: (§1)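 Male and female Kunming mice (20–26 g) given the test substance by the oral route at 40 mg/kg. Percent inhibition was scored in the xylene-induced ear edema model (anti-inflammatory) or the acetic acid-induced writhing model (analgesic).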

[2] = system: Mus musculus; test: Analgesic activity in Kunming mouse assessed as inhibition of acetic acid-induced writhing response at 40 mg/kg, po; how it was run: as §1
[3] = system: Mus musculus; test: Antiinflammatory activity in orally dosed mouse assessed as inhibition of xylene-induced ear edema; settings: po
How it was run: (§2)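 Male and female Kunming mice (20–26 g) dosed orally. ED50 was determined in the xylene-induced ear edema model (anti-inflammatory) or the acetic acid-induced writhing model (analgesic).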

[4] = system: Mus musculus; test: Analgesic activity in orally dosed Kunming mouse assessed as inhibition of acetic acid-induced writhing response; settings: po; how it was run: as §2
[5] = system: Rattus norvegicus; test: Antiinflammatory activity in rat assessed as inhibition of carrageenan-induced paw edema

SMILES	inhibition in vivo at 40 mg/kg [1] [%]	inhibition in vivo at 40 mg/kg [2] [%]	ED50 [3] [mg/kg]	ED50 [4] [mg/kg]	ED50 [5] [mg/kg]
CN1CCN(C(=O)c2cc(-c3ccc(F)cc3F)ccc2OC(=O)c2ccccc2)CC1	27.5	88.3	–	–	–
CC(=O)Oc1ccc(-c2ccc(F)cc2F)cc1C(=O)O	13.7	0	–	–	–
O=C(Oc1ccc(-c2ccc(F)cc2F)cc1C(=O)O)c1ccccc1	16.1	7.97	–	–	–
CC(=O)Oc1ccc(-c2ccc(F)cc2F)cc1C(=O)Nc1cc(C)ccc1C	22	13.2	–	–	–
Cc1ccccc1NC(=O)c1cc(-c2ccc(F)cc2F)ccc1OC(=O)c1ccccc1	21.4	20.8	–	–	–
CCN(CC)C(=O)c1cc(-c2ccc(F)cc2F)ccc1OC(=O)c1ccccc1	65.2	0	25.7	–	–
CC(=O)Oc1ccc(-c2ccc(F)cc2F)cc1C(=O)NN1CCOCC1	0	28.5	–	–	–
CNC(=O)c1cc(-c2ccc(F)cc2F)ccc1OC(=O)c1ccccc1	68.9	47.5	24.2	43.8	–
O=C(Oc1ccc(-c2ccc(F)cc2F)cc1C(=O)Nc1ccccc1)c1ccccc1	19.8	5.57	–	–	–
CC(=O)Oc1ccc(-c2ccc(F)cc2F)cc1C(=O)Nc1ccccc1Cl	41.4	11.7	–	–	–
CC(=O)Oc1ccc(-c2ccc(F)cc2F)cc1C(=O)Nc1ccc(Cl)cc1	0	29.9	–	–	–
CC(=O)Oc1ccc(-c2ccc(F)cc2F)cc1C(=O)Nc1ccccc1C	19.6	12.3	–	–	–
CC(=O)Oc1ccc(-c2ccc(F)cc2F)cc1C(=O)Nc1ccc(C)cc1	36.4	31	–	–	–
CC(=O)Oc1ccc(-c2ccc(F)cc2F)cc1C(=O)NCc1ccccc1	34.1	16.6	–	–	–
CCNC(=O)c1cc(-c2ccc(F)cc2F)ccc1OC(C)=O	5.38	23.9	–	–	–
CC(=O)Oc1ccc(-c2ccc(F)cc2F)cc1C(=O)NC1CCCCC1	0	15.6	–	–	–
CC(=O)Oc1ccc(-c2ccc(F)cc2F)cc1C(=O)Nc1ccccc1	23.2	8.9	–	–	–
CC(=O)Oc1ccc(-c2ccc(F)cc2F)cc1C(=O)Nc1cccc(C)c1	12.8	19	–	–	–
CNC(=O)c1cc(-c2ccc(F)cc2F)ccc1OC(C)=O	48.8	29.9	–	–	–
O=C(O)c1cc(-c2ccc(F)cc2F)ccc1O [DIFLUNISAL]	39.9	8.33	–	–	59.6
